Assay results published in ChEMBL document CHEMBL1770130, “Design, synthesis, and in vivo characterization of a novel series of tetralin amino imidazoles as γ-secretase inhibitors: discovery of PF-3084014” (Bioorg Med Chem Lett, 2011).
Activity calls are given as the source filed them. No cut-off for these calls is given here.

Key:
Gamma-secretase [1] = experiment: Inhibition of gamma-secretase in human HeLa cells assessed as inhibition of amyloid beta (1 to 40) production by DELFIA-based immunoassay; type: cell-based
human MDR1 (P-gp) = experiment: Efflux ratio of permeability from basolateral to apical side to apical to basolateral side of MDCK cells expressing human MDR1; type: ADME, cell-based, Canis lupus familiaris; conditions: dog
Summary of the method: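 MDCK cells transfected with human P-glycoprotein (MDR1); efflux ratio calculated as B→A over A→B permeability.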

Gamma-secretase [2] = experiment: Inhibition of gamma-secretase in human H4 cells expressing APP Swedish mutant assessed as inhibition of amyloid beta (1 to x) production by whole cell assay
Cavia porcellus [3] = experiment: Antialzheimer activity in sc dosed guinea pig assessed as reduction of total amyloid beta level in brain after 3 hrs by DELFIA-based ELISA; type: functional
Summary of the method: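 Guinea pigs dosed sc over a range of doses and brain Aβ1-X measured by DELFIA ELISA at 3 h; brain ED50 derived from the dose–response.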

[4] = Effect on gamma secretase-mediated notch processing in C57BL/6 mouse fetal thymic organ cultures assessed as reduction of B and T-cell populations after 45 mins by FACS analysis
[5] = Ratio of EC50 for gamma secretase-mediated notch processing in C57BL/6 mouse fetal thymic organ cultures to plasma concentration observed at brain ED50 of total beta-amyloid level
Summary of the method: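 FTOC EC50 divided by the plasma concentration at the brain ED50. That plasma concentration was obtained by linear least-squares regression of dose against measured plasma concentration in guinea pigs.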

Cavia porcellus [6] = experiment: Antialzheimer activity in guinea pig assessed as reduction of total amyloid beta level in brain at 7 to 32 mg/kg, sc administered 3 doses over 24 hrs measured after 3 hrs last post dose by DELFIA-based ELISA; type: functional, organism-based
Summary of the method: (§1)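 Guinea pigs dosed sc at 7 or 32 mg/kg three times over 24 h (0, 12, 24 h). Tissues collected 3 h after the final dose, and Aβ measured by DELFIA ELISA; compared with vehicle by one-way ANOVA and Dunnett's test.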

[7] = Plasma concentration in guinea pig at 3.2 mg/kg, sc; type: ADME, organism-based, Cavia porcellus; design: dose 3.2 mg/kg, route subcutaneous; conditions: in vivo
Summary of the method: (§2)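 Guinea pigs given a single 3.2 mg/kg sc dose; drug concentrations in plasma and brain determined at the 3 h sampling point.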

[8] = Drug concentration in guinea pig brain at 3.2 mg/kg, sc; type: ADME, organism-based, Cavia porcellus; design: dose 3.2 mg/kg, route subcutaneous; conditions: in vivo; summary of the method: as §2
Cavia porcellus [9] = experiment: Antialzheimer activity in guinea pig assessed as reduction of total amyloid beta level in brain at 3.2 mg/kg, sc after 3 hrs by DELFIA-based ELISA; type: functional; design: scale not given: the % may be the effect or the level left; conditions: route subcutaneous
Summary of the method: (§3)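 Guinea pigs given a single sc dose (3.2–32 mg/kg); brain, CSF and plasma taken at 3 h for the dose–response, or at intervals of 3 to 24 h after 10 mg/kg for the time course. Aβ1-X, Aβ1-40 and Aβ1-42 measured by DELFIA ELISA. Data given as percentage of vehicle; one-way ANOVA with Dunnett's post-hoc versus vehicle, p<0.05.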

Cavia porcellus [10] = experiment: Antialzheimer activity in guinea pig assessed as reduction of total amyloid beta level in cerebral spinal fluid at 3.2 mg/kg, sc after 3 hrs by DELFIA-based ELISA; type: functional; design: scale not given: the % may be the effect or the level left; conditions: route subcutaneous; summary of the method: as §3
Cavia porcellus [11] = experiment: Antialzheimer activity in guinea pig assessed as reduction of total amyloid beta level in plasma at 3.2 mg/kg, sc after 3 hrs by DELFIA-based ELISA; type: functional; design: scale not given: the % may be the effect or the level left; conditions: route subcutaneous; summary of the method: as §3
Cavia porcellus [12] = experiment: Antialzheimer activity in guinea pig assessed as reduction of total amyloid beta level in brain at 10 mg/kg, sc after 3 to 10 hrs by DELFIA-based ELISA; type: functional, organism-based; design: dose 10 mg/kg; summary of the method: as §3
Cavia porcellus [13] = experiment: Antialzheimer activity in guinea pig assessed as reduction of total amyloid beta level in cerebral spinal fluid at 10 mg/kg, sc after 3 to 10 hrs by DELFIA-based ELISA; type: functional, organism-based; design: dose 10 mg/kg; summary of the method: as §3
Cavia porcellus [14] = experiment: Antialzheimer activity in guinea pig assessed as reduction of total amyloid beta level in plasma at 10 mg/kg, sc after 3 to 10 hrs by DELFIA-based ELISA; type: functional, organism-based; design: dose 10 mg/kg; summary of the method: as §3
Cavia porcellus [15] = experiment: Antialzheimer activity in guinea pig assessed as reduction of total amyloid beta level in brain at 10 mg/kg, sc after 24 hrs by DELFIA-based ELISA; type: functional, organism-based; design: dose 10 mg/kg
Summary of the method: (§4)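 Guinea pigs dosed once at 10 mg/kg sc, tissues sampled up to 24 h. Aβ1-X in brain, CSF and plasma measured by DELFIA ELISA and expressed as percentage of vehicle; one-way ANOVA with Dunnett's test versus vehicle, p<0.05.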

Cavia porcellus [16] = experiment: Antialzheimer activity in guinea pig assessed as reduction of total amyloid beta level in cerebral spinal fluid at 10 mg/kg, sc after 24 hrs by DELFIA-based ELISA; type: functional, organism-based; design: dose 10 mg/kg; summary of the method: as §4
Cavia porcellus [17] = experiment: Antialzheimer activity in guinea pig assessed as reduction of total amyloid beta level in plasma at 10 mg/kg, sc after 24 hrs by DELFIA-based ELISA; type: functional, organism-based; design: dose 10 mg/kg; summary of the method: as §4
Cavia porcellus [18] = experiment: Antialzheimer activity in guinea pig assessed as reduction of total amyloid beta level in plasma at 7 to 32 mg/kg, sc administered 3 doses over 24 hrs measured after 3 hrs last post dose by DELFIA-based ELISA; type: functional, organism-based; summary of the method: as §1
Cavia porcellus [19] = experiment: Reduction of marginal zone of B cell populations in guinea pig at 7 mg/kg, sc administered 3 doses over 24 hrs measured after 3 hrs last post dose by FACS analysis; type: organism-based; design: dose 7 mg/kg, route subcutaneous; conditions: in vivo
Summary of the method: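 Guinea pigs dosed sc at 7 mg/kg at 0, 12 and 24 h. Spleen marginal zone and whole-blood B cells counted by flow cytometry 3 h after the last dose.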

[20] = Ratio of EC50 for gamma secretase-mediated notch processing in C57BL/6 mouse fetal thymic organ cultures to IC50 for APP by whole cell assay

| SMILES | IC50 (Gamma-secretase [1]) [µM] | efflux ratio (human MDR1 (P-gp)) | IC50 (Gamma-secretase [2]) [µM] | ED50 (Cavia porcellus [3]) [mg/kg] | EC50 [4] [µM] | further results |
| --- | --- | --- | --- | --- | --- | --- |
| CCC[C@H](NC1CCc2cccc(Cl)c2C1)C(=O)Nc1cn(C(C)(C)CN2CCCC2)cn1 (mixture of isomers) | 0.031 | 3.3 | 0.0468 | – | – | – |
| CCC[C@H](NC1CCc2ccccc2C1)C(=O)Nc1cn(C(C)(C)CN2CCCC2)cn1 (some centres undefined) | 0.0857 | 2.2 | 0.0539 | – | – | – |
| CCC[C@H](NC1CCc2cc(Cl)ccc2C1)C(=O)Nc1cn(C(C)(C)CN2CCCC2)cn1 (mixture of isomers) | 0.0089 | 1.3 | 0.0124 | – | – | – |
| CCC[C@H](NC(=O)Cc1cc(F)cc(F)c1)C(=O)Nc1cn(C(C)(C)CNCC(C)(C)C)cn1 | – | 8.4 | – | – | – | – |
| CCC[C@H](N[C@H]1CCc2cc(F)cc(F)c2C1)C(=O)Nc1cn(C(C)(C)CN(C)C)cn1 | – | – | 0.0046 | 16.1 | 3.01 | – |
| CCC[C@H](N[C@H]1CCc2cc(F)cc(F)c2C1)C(=O)Nc1cn(C(C)(C)CN2CCCCC2)cn1 | – | – | 0.0033 | 4.1 | 2.56 | Ratio [5]: 46.1 |
| CCC[C@H](NC1CCc2cc(F)ccc2C1)C(=O)Nc1cn(C(C)(C)CN2CCCC2)cn1 (mixture of isomers) | 0.0193 | 1.8 | 0.0195 | – | – | – |
| CCC[C@H](NCCC(C)C)C(=O)Nc1cn(C(C)(C)CN2CCCC2)cn1 | > 10 | 4.4 | 3.1 | – | – | – |
| CCC[C@H](N[C@H]1CCc2cc(F)cc(F)c2C1)C(=O)Nc1cn(C(C)(C)CN2CCOCC2)cn1 | – | – | 0.0069 | 2.9 | 1.09 | Ratio [5]: 16.3 |
| CCC[C@H](NC1CCc2cc(F)cc(F)c2C1)C(=O)Nc1cn(C(C)(C)CN2CCCC2)cn1 (mixture of isomers) | 0.0041 | 1.5 | 0.0054 | – | – | – |
| CCC[C@H](NCCc1cc(F)cc(F)c1)C(=O)Nc1cn(C(C)(C)CN2CCCC2)cn1 | 0.25 | 1.9 | 0.754 | – | – | – |
| CCC[C@H](N[C@H]1CCc2cc(F)cc(F)c2C1)C(=O)Nc1cn(C(C)(C)CNCC(C)(C)C)cn1 [NIROGACESTAT] | – | – | – | 2.3 | 1.83 | – |
| CCC[C@H](NC(CC)CC)C(=O)Nc1cn(C(C)(C)CN2CCCC2)cn1 | 6.12 | 2.3 | 0.31 | – | – | – |
| CCC[C@H](N[C@H]1CCc2cc(F)cc(F)c2C1)C(=O)Nc1cn(C(C)(C)CNC(C)C)cn1 | – | – | 0.0193 | 41.2 | 6.1 | Ratio [5]: 3.5 |
| CCC[C@H](N[C@H]1CCc2cc(F)cc(F)c2C1)C(=O)Nc1cn(C(C)(C)CN2CCCC2)cn1 | – | – | 0.0029 | 9.9 | 3.26 | Activity (Cavia porcellus [6]): Active; Cp [7]: 0.1 µg/mL; Drug uptake [8]: 587 ng/mL; Activity (Cavia porcellus [9]): 33%; Activity (Cavia porcellus [10]): 31%; Activity (Cavia porcellus [11]): 30%; Activity (Cavia porcellus [12]): Active; Activity (Cavia porcellus [13]): Active; Activity (Cavia porcellus [14]): Active; Activity (Cavia porcellus [15]): Active; Activity (Cavia porcellus [16]): inactive; Activity (Cavia porcellus [17]): inactive; Ratio [5]: 9.8; Activity (Cavia porcellus [18]): Active; Activity (Cavia porcellus [19]): Non-toxic; Ratio [20]: > 500 |
| CCC[C@H](NC1COc2ccccc2C1)C(=O)Nc1cn(C(C)(C)CN2CCCC2)cn1 (some centres undefined) | 0.0933 | 2.9 | 0.155 | – | – | – |
| CCC[C@H](NCc1cc(F)cc(F)c1)C(=O)Nc1cn(C(C)(C)CN2CCCC2)cn1 | 0.499 | 1.8 | 0.48 | – | – | – |
| CCC[C@H](NC1Cc2ccccc2C1)C(=O)Nc1cn(C(C)(C)CN2CCCC2)cn1 | 0.148 | 1.8 | 0.272 | – | – | – |
| CCC[C@H](N[C@H]1CCc2cc(F)cc(F)c2C1)C(=O)Nc1cn(C(C)(C)CNCC(F)(F)F)cn1 | – | – | 0.0049 | 14.6 | 5.1 | Ratio [5]: 37.7 |
